One data set concerns K562/R7. The data set can be described thus: Inhibition of p-gp (unknown origin) in doxorubicin-resistant human K562/R7 cells assessed as increase in daunorubicin accumulation measured as fluorescence ratio at 10 uM incubated for 1 hr with 10 uM daunorubicin by flow cytometry relative to control. It counts as cell-based. In outline: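 Resistant K562/R7 cells ([…]) incubated 1 h at 37 °C in RPMI 1640 with daunorubicin 10 µM, with or without steroid at 10 µM; intracellular fluorescence read by flow cytometry. Accumulation index = daunorubicin fluorescence ratio with/without modulator. Cyclosporin A as positive control. Duplicates, at least three separate experiments.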

Data set [1] in a line: Intrinsic cytotoxicity against human K562 cells assessed as cell survival […] by MTT assay. The settings on record: read-out: Survival. Type of data set: cell-based. Background: Tetrazolium assays rely on reduction of a dye to a coloured formazan, in cell work by metabolically active cells.

In ChEMBL document CHEMBL3414422, “Synthesis of new steroidal inhibitors of P-glycoprotein-mediated multidrug resistance and biological evaluation on K562/R7 erythroleukemia cells” (J Med Chem, 2015) one finds Ratio and viability data, which are given here for six compounds.

Regarding `COCO[C@@H]1C[C@@H]2CC(=O)CC[C@]2(C)[C@H]2C[C@H](O)[C@]3(C)[C@@H](C(C)CCC(=O)OC)CC[C@H]3[C@H]12` (some centres not stated), in the data set on K562/R7, the Ratio was 1.8. For the same compound, the viability in data set [1] turned out to be 95.7%.
In the same order, the values of `COC(=O)CCC(C)[C@H]1CC[C@H]2[C@@H]3[C@H](O[C@@H]4CCCCO4)C[C@@H]4CC(=O)CC[C@]4(C)[C@H]3C[C@H](OC(=O)c3ccccc3)[C@]12C` (some centres not stated) are 2.9 and 51.3%.
With `COCCCC(C)[C@H]1CC[C@H]2[C@@H]3[C@H](OC(=O)c4ccccc4)C[C@@H]4CC(=O)CC[C@]4(C)[C@H]3C[C@H](O[C@@H]3CCCCO3)[C@]12C` (some centres not stated), in the data set with K562/R7, the Ratio stood at 2.4. Moreover, the viability in data set [1] came to 54.4%.
In the same order, the values of `CC#C[C@]1(O)CC[C@H]2[C@@H]3CCC4=CC(=O)CCC4=C3[C@@H](c3ccc(N(C)C)cc3)C[C@@]21C` [MIFEPRISTONE] are 2.4 and 95.6%.
In the same order, the values of `CC(=O)[C@H]1CC[C@H]2[C@H]3[C@H]([C@H](O[C@H]4CCCCO4)C[C@]12C)[C@@]1(C)CCC(=O)C[C@H]1C[C@H]3OC(=O)c1ccccc1` are 2.3 and 100%.
Regarding `COC(=O)CCC(C)[C@H]1CC[C@H]2[C@@H]3[C@H](OC(=O)c4ccccc4)C[C@@H]4CC(=O)CC[C@]4(C)[C@H]3C[C@H](OC(=O)c3ccccc3)[C@]12C` (some centres not stated), the Ratio in the data set with K562/R7 was found to be 1.5. For the same compound, the viability in data set [1] worked out at 57.3%.
